Assay results pooled from the literature.
Lines come from different studies, so protocols differ.
Target: Casein kinase I isoform gamma-1 (CSNK1G1, Homo sapiens, UniProt Q9HCP0)

| SMILES | read-out | action | method | concentration | endpoint | value |
| --- | --- | --- | --- | --- | --- | --- |
| Nc1ncc(-c2nc(N3CCOCC3)nc(N3CCOCC3)n2)c(C(F)F)n1 | binding | – | competition with immobilised ligand | 10 µM | remaining binding | 79% |
| COc1ncccc1-c1cnn2ccc(N3CCN(C(=O)OC(C)C)CC3)nc12 | binding | – | competition with immobilised ligand | 1 µM | remaining binding | 77% |
| COc1cc(Nc2ncc(F)c(Nc3ccc4c(n3)NC(=O)C(C)(C)O4)n2)cc(OC)c1OC | binding | – | competition with immobilised ligand | 10 µM | inhibition | 0% |
| O=c1[nH]c2ccccc2n1C1CCN(Cc2ccc(-c3[nH]c4cc5ncnc5cc4nc3-c3ccccc3)cc2)CC1 | cell-free assay | – | – | 0.5 µM | remaining signal | 99.3% |
| C#Cc1n[nH]c2c(-c3cn([C@@H](C)c4ccccc4)c(=O)[nH]c3=O)cc(F)cc12 | enzyme activity | inhibitor | – | 0.1 µM | inhibition | 6.6% |
| Cn1cncc1[C@@](O)(COc1ccc(C#N)cc1-c1ccc(OC(F)(F)F)cc1)c1ccc(C#N)cc1 | cell-free assay | – | competition with immobilised ligand | 1 µM | remaining binding | 91% |
| CC(C)(C)c1cc(C=C(C#N)C#N)cc(Br)c1O | enzyme activity | inhibitor | – | 0.5 µM | remaining activity | 106% |
| Cc1nn(C)cc1-c1nc2c(N3CCN(Cc4ccc(Cl)cc4)CC3)c(Cl)cnc2[nH]1 | binding | – | competition with immobilised ligand | 1 µM | remaining binding | 100% |
| Cn1cc(-c2cc(F)cc(N3CCn4c(cc5c4CCCC5)C3=O)c2CO)cc(Nc2ccc(N3CCN(C4COC4)CC3)cn2)c1=O | enzyme activity | inhibitor | – | 0.1 µM | inhibition | 1% |
| N#CC1(c2ccccn2)CCN(Cc2cc(C(=O)O)c(=O)n3ccccc23)CC1 | cell-free assay | – | competition with immobilised ligand | 1 µM | remaining binding | 100% |
| C#Cc1n[nH]c2c(-c3cn(C(C)c4ccccn4)c(=O)[nH]c3=O)cc(F)cc12 (stereo not drawn) | enzyme activity | inhibitor | – | 1 µM | inhibition | 5.4% |
| Cn1cc(-c2cccc(N3CCc4c(sc5c4CC(C)(C)C5)C3=O)c2CO)cc(Nc2ccncn2)c1=O | enzyme activity | inhibitor | – | 1 µM | inhibition | 5% |
